hiPSC survival = enhancers of human iPSC single-cell survival; hiPSC single-cell survival, ATPlite luminescence; 100% = ROCK inhibitor wells, 0% = DMSO; survival enhancement, % at 20 µM; 0.044% of 360,000 active; AID 602274; in the data active = survival enhancement above about 18%;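 also: cells exposed to compounds for 16 hours before the ATP read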
CHOP inh = inhibitors of CHOP induction in ER stress response. CHO-K1 CHOP-promoter luciferase, tunicamycin-induced, 15-18 h. 3.8% of 220,000 active. inhibition, % at 10 µM;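 active = compounds that reduced the stress-induced luciferase reporter signal by more than about 70% of percent inhibition, limit read from the data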
UPR CHOP act = activators of apoptotic arm of unfolded protein response (CHOP); CHO-CHOP luciferase reporter, UPR activation, luminescence; percent of tunicamycin response over DMSO baseline; activation, % at 10 µM; 0.34% of 330,000 active;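 active = at 10 µM dose, activation of 40% or more, normalized to positive control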
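assay system = CHO CHOP reporter cells | amount = 500 CHO-CHOP cells per well | buffer or medium = F12 with 10% FBS | incubation = 16-18 h cell attachment, then 6 h compound exposure, 37 °C | detection = luminescence read with Steady-Glo | read-out = percent activation relative to tunicamycin control | controls = tunicamycin high control, DMSO low control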
XBP1 UPR activ = activators of adaptive arm of unfolded protein response (XBP1) | CHO-XBP1 luciferase reporter, IRE1-XBP1 UPR activation, luminescence; percent of tunicamycin response, DMSO as zero | activation, % at 20 µM | 0.33% of 330,000 active | AID 463104;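 active = versus positive control, 20 µM dose yields 30% or more activation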
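Test system: CHO-XBP1 luciferase reporter cells | Buffer or medium: Serum-containing F12 medium, 10% FBS | Schedule: 6 h compound exposure at 37 °C, 5% CO2 | Detection: Steady-Glo luciferase glow luminescence, 10 min after reagent addition | Read-out basis: Activation, % of tunicamycin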
Cardio protect = modulators protecting cardiomyocytes from myocardial damage; 0.63% of 360,000 active; AID 588492; protection from H2O2 cell death, % at 20 µM; H9c2 cardiomyocytes, H2O2 injury protection, ATPLite, 2 h;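 active = compounds giving at least 50% protection of heart cells from peroxide-induced death in the single-dose screen, raw or plate-pattern-corrected value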
CHOP confirm = confirmation of CHOP induction inhibitors; inhibition, % at 10 µM; 45% of 2,100 active; CHO-CHOP promoter luciferase reporter, tunicamycin-induced, luminescence; shares compounds with CHOP inh;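 active = mean of three repeat readings of reporter signal inhibition above a set limit, cut at about 70% in these data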
Hits are given with their value; . = inactive; / = no result given. This excerpt belongs to a sample that is enriched for hits.

SMILES	hiPSC survival	CHOP inh	UPR CHOP act	XBP1 UPR activ	Cardio protect	others
Cc1nn(C)c2c1C(c1ccc(Cl)cc1)SCC(=O)N2C (configuration not stated)	.	/	/	/	.
CN[C@H]1C[C@H]2O[C@@](C)([C@H]1OC)n1c3ccccc3c3c4c(c5c6ccccc6n2c5c31)C(=O)NC4	/	107.9	.	.	/	CHOP confirm=121.1
CC(Cc1ccc(OCC(=O)O)cc1)NCC(O)c1cccc(Cl)c1 (configuration not stated)	/	.	/	/	/
COc1cccc(/C=C2\N=C(c3cncc(Br)c3)OC2=O)c1	.	85.2	.	.	.
COc1ccc(OCCOc2cccc(C=C3C(=O)NC(=O)NC3=O)c2)cc1	/	/	.	.	/
CSCCC(c1nnnn1C(C)(C)C)N1CCC2(CC1)C(=O)NCN2c1ccccc1 (configuration not stated)	.	/	/	/	.
C/C=C(\C)C(=O)OC1C(C)=C2C(C1OC(=O)CCCCC)C(C)(OC(C)=O)CC(OC(=O)CCC)C1(O)C2OC(=O)C1(C)O (configuration not stated)	/	105.0	.	61.2	/	CHOP confirm=125.1
CCOC(=O)[C@]12Cc3cc4ccccc4cc3[C@H]1N(Cc1ccccc1)C(=O)c1ccccc12	.	/	/	/	/
CC(C)(O)[C@H]1O[C@H]2CC[C@@]3(C)[C@@](O)(CC[C@H]4Cc5c([nH]c6ccccc56)[C@@]43C)C2=CC1=O	/	82.1	.	.	/
O=C1NC(=O)C(=Cc2cccs2)C(=O)N1	.	/	/	/	.
CCC(C)NC(=O)c1c(N)n(CC2CCCO2)c2nc3ccccc3nc12 (configuration not stated)	.	96.4	.	.	.	CHOP confirm=103.4
Clc1ccc2c(c1)C(c1ccccc1Cl)=NCc1nnc(N3CCN(CCOc4ccccc4)CC3)n1-2	.	88.3	.	.	.
Cc1ccc(NP(=O)(Oc2ccccc2F)Oc2ccccc2F)cc1	.	98.1	.	.	.	CHOP confirm=100.6
C[C@]12CCC3C(CC[C@H]4C[C@H](O)CC[C@]34C)C1C[C@@H](O)[C@@H]2O (some centres not stated)	.	/	.	.	.
N[C@@H](Cn1ccc(=O)[nH]c1=O)C(=O)O	/	.	/	/	/
CCn1cc(C(=O)N2CCCCC2)c2ccccc21	.	.	.	.	.
CN(C)C(=S)SSC(=S)N(C)C	.	106.4	/	/	.	CHOP confirm=.
N=C(N)c1c(O)n(C2CCCCC2)c(=O)n(C2CCCCC2)c1=O	.	108.0	.	.	.	CHOP confirm=73.0
O=C(N/N=C/c1c(O)n(C2CCCCC2)c(=S)[nH]c1=O)c1ccccc1	.	/	.	.	63.5
CCc1ccc(NP(=O)(Oc2ccccc2F)Oc2ccccc2F)cc1	.	97.7	.	.	.	CHOP confirm=101.7
O=C1NC(=S)N(c2ccccc2F)C(=O)/C1=C\c1cccs1	.	83.5	.	.	.
O=c1c(C=NCc2cccs2)c(O)n(C2CCCCC2)c(=O)n1C1CCCCC1	.	.	.	.	.
Cc1cccc(NP(=O)(Oc2ccccc2F)Oc2ccccc2F)c1C	.	.	.	.	.
NC(=O)CN1CC(O)CC1=O (configuration not stated)	/	.	/	/	/
COC(=O)[C@]12OC[C@]34C([C@@H](O)[C@@H]1O)[C@]1(C)CC(=O)C(O)=C(C)[C@@H]1C[C@H]3OC(=O)[C@H](O)[C@@H]24 (some centres not stated)	.	103.8	.	.	.	CHOP confirm=108.2
SMILES	hiPSC survival	CHOP inh	UPR CHOP act	XBP1 UPR activ	Cardio protect	others
CC(C)CCCn1c(O)c(/C=C2/C=CC=N2)c(=O)[nH]c1=O	.	85.1	.	.	.
O=C1NCN(c2ccccc2)C12CCN(C(c1nnnn1-c1ccc3c(c1)OCCO3)C1CC1)CC2 (configuration not stated)	.	/	/	/	.
O=C(N/N=C/c1c(O)n(C2CCCCC2)c(=S)[nH]c1=O)c1ccccc1O	.	/	.	.	52.3
c1ccc2sc(C3(N4CCCCC4)CCCCC3)cc2c1	/	.	/	/	/
O=C1NC(=S)NC(=O)C1=Cc1cccc2cc3ccccc3cc12	.	107.8	/	/	.
CN1C2CCC1/C(=C/c1ccccn1)C(=O)/C2=C\c1ccccn1	34.5	107.7	/	/	.	CHOP confirm=111.1
CC(N)c1cccc(Cl)c1Cl (configuration not stated)	/	.	/	/	/
CCOC(=O)c1c(-n2c(C)cc(C=C3C(=O)NC(=O)NC3=O)c2C)sc2c1CCCC2	.	96.2	.	.	.	CHOP confirm=.
O=C(CSC1c2ccccc2-c2ccccc21)N/N=C/c1ccccc1O	.	99.7	.	.	54.2	CHOP confirm=117.6
CCOC(=O)[C@]12Cc3cc(Cl)ccc3[C@H]1N(C1CCCCC1)C(=O)c1ccccc12	.	/	/	/	/
COC[C@H]1OC(=O)c2coc3c2[C@@]1(C)C1=C(C3=O)C2CCC(=O)[C@@]2(C)C[C@H]1OC(C)=O (some centres not stated)	/	.	/	/	/
CCN1C(=O)C(=Cc2ccc(C)s2)C(=O)N(CC)C1=S	.	106.0	.	.	.	CHOP confirm=.
COc1ccc(C=C2C(=O)NC(=S)NC2=O)cc1	.	/	/	/	.
CCn1cc(C(=O)c2cccs2)c2ccccc21	.	77.2	.	.	.
Cc1cccc(C)c1-n1nnnc1C(C1CC1)N1CCC2(CC1)C(=O)NCN2c1ccccc1 (configuration not stated)	.	/	/	/	.
COCCCn1c(N)c(C(=O)Nc2sc3c(c2C(=O)OC)CCCC3)c2nc3ccccc3nc21	.	.	.	.	93.2
CN1C[C@@H](CS(=O)(=O)N(C)C)C[C@@H]2c3cccc4c3c(cn4C)C[C@H]21	/	.	/	/	/
COC(=O)C1=C(c2ccc(F)cc2OCc2ccccc2)C[C@@H]2CC[C@H]1N2C(=O)NCc1ccc2c(c1)OCO2	.	/	.	.	.
C=C1C(=O)OC2CCN3CC=C(COC(=O)C(C)(O)C4(CO4)C1C)C23 (configuration not stated)	.	/	/	/	.
CC(C)C[C@@H]1COc2cccc(N3CCN(C)CC3)c2S(=O)(=O)N1	.	/	/	/	/
CCOC(=O)[C@]12Cc3cc(OC)ccc3[C@H]1N(C(C)C)C(=O)c1cc(OC)ccc12	.	/	/	/	/
CC1(C)C2SCC(=O)N2CCN1CC(=O)NN (configuration not stated)	.	84.0	.	.	.
COc1cccc(NP(=O)(Oc2ccccc2)Oc2ccccc2)c1	.	.	.	.	.
CCNC(=O)[C@H]1O[C@@H](n2cnc3c(N)ncnc32)C(O)[C@H]1O (some centres not stated)	/	.	/	/	/
CC12C=CC(=O)CC1CCC1C2CCC2(C)C(O)C(O)CC12 (configuration not stated)	.	/	/	/	117.7
CC(C)(C)C1(CCO)C(=O)NC(=S)NC1=O	.	/	/	/	.
Cc1ccc(CN2CCC3CCC(C3)C2)c(O)c1 (configuration not stated)	.	/	/	/	.

Screening data deposited in PubChem by several laboratories.
